Source: PubChem
A selection: hits, their analogues and other compounds. The true share with any hit is near 3.8%.
KCNK3 block: human KCNK3 channel inhibitors, primary screen, CHO cells, FluxOR thallium flux, B-score; Potassium channel subfamily K member 3 (Homo sapiens), O14649; FluxOR fluorescence; active compounds read low; B-score at 10 µM; hit rate 0.84% among 340,000; AID 602410, 2012;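 active = B-score under library mean minus 4 SD, starting fluorescence ratio at most library mean plus 5 SD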;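 also: more negative B-score means stronger inhibition of thallium flux through KCNK3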
Target sequence (O14649 whole entry, looked up): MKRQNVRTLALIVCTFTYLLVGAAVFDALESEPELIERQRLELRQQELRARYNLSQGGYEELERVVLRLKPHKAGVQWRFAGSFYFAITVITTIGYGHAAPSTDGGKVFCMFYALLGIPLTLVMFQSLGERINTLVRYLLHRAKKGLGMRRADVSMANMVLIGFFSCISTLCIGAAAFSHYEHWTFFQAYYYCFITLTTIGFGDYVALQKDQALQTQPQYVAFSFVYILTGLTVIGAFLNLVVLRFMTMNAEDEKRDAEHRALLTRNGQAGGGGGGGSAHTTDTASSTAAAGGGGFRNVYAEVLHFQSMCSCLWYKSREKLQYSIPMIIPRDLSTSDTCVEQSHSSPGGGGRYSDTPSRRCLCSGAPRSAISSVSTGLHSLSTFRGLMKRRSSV
Kir21 inh: inhibitors of mouse Kir2.1 inward-rectifier potassium channel | AID 1672, 2009 | hit rate 0.85% among 310,000 | B-score at 10 µM | HEK293-Kir2.1, FluxOR thallium flux fluorescence; active compounds read low | Inward rectifier potassium channel 2 (Mus musculus), P35561;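 active = fluorescence ratio B-score at or below minus 3 SD of library scores, with starting-brightness B-score within 2 SD, cut at about -4.2 in these data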;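 also: channel flux triggered by added potassium and thallium sulfate stimulus; B-score of peak minus minimum fluorescence over baseline after thallium stimulus; more negative B-score means stronger Kir2.1 block with less thallium influx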
hERG rescue: hERG rescue from dofetilide block, primary screen, cell-based, CHO-hERG, FluxOR thallium flux, dofetilide IC70; Voltage-gated inwardly rectifying potassium channel KCNH2 (Homo sapiens), Q12809; dofetilide IC70 present; activation (rescue from dofetilide block), less the hit threshold, % at 10 µM; hit rate 0.51% among 310,000; AID 1511, 2009;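 active = activation above the mean of controls blocked by dofetilide plus 5 SD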;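 also: thallium influx through hERG after potassium depolarization seen as dye fluorescence rise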
KCNK9 block: KCNK9 potassium channel inhibitors, primary screen, HEK293 cells, thallium flux; Potassium channel subfamily K member 9 (Homo sapiens), Q9NPC2; FluxOR thallium flux fluorescence; active compounds read low; B-score at 10 µM; hit rate 1.2% among 310,000; AID 488922, 2010;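 active = ratio B-score over 3 SD below the library mean, with starting fluorescence within 5 SD of its mean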;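 also: negative B-score means less thallium flux so channel inhibition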
KCNQ1 block: inhibitors of human KCNQ1 channel, primary screen, cell-based, thallium flux, high-throughput | Potassium voltage-gated channel subfamily KQT member 1 (Homo sapiens), P51787 | CHO-K1 KCNQ1, FluxOR thallium flux fluorescence; active compounds read high | B-score at 10 µM | hit rate 1.3% among 310,000 | AID 2642, 2010;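 active = compounds whose thallium flux B-score, printed positive for inhibition, exceeds three library SD while starting fluorescence stays within three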;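 also: channel opened by potassium depolarization with thallium stimulus after 20 min compound exposure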
KCNQ1 act: potentiators or activators of KCNQ1 channel, primary screen, cell-based, thallium flux, high-throughput | hit rate 0.35% among 310,000 | Potassium voltage-gated channel subfamily KQT member 1 (Homo sapiens), P51787 | B-score at 10 µM | CHO-K1 KCNQ1, thallium flux FluxOR fluorescence; active compounds read high | AID 2648, 2010;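 active = fluorescence ratio B-score, a plate-corrected score, at least three library SD, with initial intensity B-score within 5 SD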
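assay system = CHO-K1 cells stably expressing KCNQ1 | medium = assay buffer, equal DMSO in all wells | timing = 37 °C overnight plating, 90-min dark dye load, 20-min compound pretreatment | measured by = kinetic FluxOR thallium fluorescence, 10-s 1-Hz baseline, 110-s post-stimulus read | measure = fluorescence change relative to baseline, converted to B score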
KCNK9 inh conf: KCNK9 potassium channel inhibitors, confirmation, HEK293 cells, thallium flux, duplicate; shares compounds with KCNK9 block; FluxOR thallium flux fluorescence; inhibition, % at 10 µM; hit rate 43% among 4,900; AID 492992, 2010;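 active = thallium signal inhibited by more than 5 SD of the compound-free buffer control wells, on both duplicate plates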
Kir2-1 spec: mouse Kir2.1 channel inhibition, confirmation, selectivity assay for KCNK9 modulator project, cell-based, HEK293, thallium flux. shares compounds with KCNK9 block. Kir2.1 cells, FluxOR thallium flux fluorescence. inhibition, % at 10 µM. hit rate 4% among 4,900. AID 492993, 2010;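 active = thallium signal drop more than 5 SD beyond the mean of the no-compound control wells, seen in both duplicate plates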;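 also: signal is fluorescence rise after thallium addition divided by baseline fluorescence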
KCNK9 uninduced: thallium flux in non-induced HEK293 cells, confirmation, counter-screen for KCNK9 inhibitor project, cell-based, second counter screen, non-induced KCNK9-HEK293; shares compounds with KCNK9 block; FluxOR thallium flux; inhibition, % at 10 µM; hit rate 40% among 4,900; AID 492997, 2010;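 active = thallium signal drop beyond 5 SD of the untreated control mean, on both duplicate plates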
KCNK3 inh conf: retest of human KCNK3 channel inhibitors, confirmation, CHO cells, FluxOR thallium flux, triplicate. FluxOR fluorescence; 0% buffer, 100% carvedilol maximal block. hit rate 99% among 2,400. ratio percent of control, % at 10 µM. shares compounds with KCNK3 block;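 active = ratio percent of control, averaged over triplicates, above buffer control mean plus 5 SD, cut at about 64% in these data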;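 also: ratio is the fluorescence rise from min to max over baseline after thallium stimulus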
KCNK3 uninduced: thallium flux inhibition in non-induced cells, primary screen, counter-screen for KCNK3 inhibitor project, cell-based, non-induced KCNK3 line, FluxOR thallium, triplicate; shares compounds with KCNK3 block; non-induced KCNK3 parental cells; active compounds read low; thallium flux ratio (lower = more inhibition) at 10 µM; hit rate 40% among 2,400; AID 651747, 2012;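 active = thallium flux ratio, averaged over three wells, more than 5 SD below the buffer control mean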;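 also: host cells are CHO cells without KCNK3 induction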
Numbers stand for hits; - = inactive; . = no result given.

SMILES	KCNK3 block	Kir21 inh	hERG rescue	KCNK9 block	KCNQ1 block	KCNQ1 act	KCNK9 inh conf	Kir2-1 spec	KCNK9 uninduced	KCNK3 inh conf	KCNK3 uninduced
Cc1ccc(C(=O)N(CCc2ccccc2)Cc2ccccc2)cc1S(=O)(=O)N1CCCCC1	-9.1	-	-	-12.7	-	-	76.0%	-	29.5%	103.0	-
CCC(C)(C)n1nnnc1CN(Cc1ccc(Cl)cc1)Cc1ccco1	-	-5.1	-	-11	-	-	54%	-	40%	126	0.16
O=S(=O)(c1ccc(Cl)cc1)N1CCN=C1SCc1cccc(Cl)c1	-	-	-	-	-	-	.	.	.	.	.
COc1ccc(-c2cc(C)no2)cc1S(=O)(=O)N1CCCN(Cc2ccccc2Cl)C1	-	-	-	-16	-	-	32%	-	32%	.	.
Cc1nn(-c2ccccc2)c(Cl)c1/C=N/NC(=O)c1ccccc1F	-11	-	-	-14	-	-	57%	-	24%	101	-
O=c1cc(N2CCCCC2)c(-c2ccccc2)nn1Cc1c(Cl)cccc1Cl	-8.78	-	-	-10.4	9	-	52.0%	-	25.0%	98.3	0.152
CCOC(=O)C(C)Sc1nc(-c2ccco2)cc(C(F)(F)F)c1C#N (centres undefined)	-12.1	-	-	-15.7	-	-	70.5%	-	44.0%	97.7	0.131
COc1ccc(NC(=O)c2ccc(-c3nn(C)c(=O)c4ccccc34)cc2)cc1	-	-	-	-	-	-	.	.	.	.	.
CCOC(=O)C1CCCN(Cc2cc(=O)oc3cc(C)c(C)cc23)C1 (centres undefined)	-	-	-	-	-	-	-	-	-	.	.
CC(C)(C)NC(=O)C(c1ccc(F)cc1)N(Cc1ccccc1Cl)C(=O)c1ccn[nH]1 (centres undefined)	-	-	-	-	-	-	.	.	.	.	.
CCOC(=O)c1ccc2c(c1)nc(COc1ccc3ccccc3c1)n2CC	-10.5	-	-	-13	-	-	59.0%	-	44.5%	124.7	0.132
O=C(NCC(=O)N1CCCCCC1)c1ccc(Br)cc1	-	-	-	-	-	-	.	.	.	.	.
COC(=O)c1cc(COc2ccc3oc(C)c(C(=O)OC(C)C)c3c2)c(C)o1	-	-	-	-10.2	-	-	-	-	46.0%	92.3	0.142
CCOc1ccccc1N(CC(=O)NC1CCCC1)S(=O)(=O)c1ccc(C)cc1	-	-	-	-	-	-	.	.	.	.	.
Cc1cccc(Oc2cc(NC(=O)c3ccccc3)cc([N+](=O)[O-])c2)c1	-12	-	-	-12	6	-	64%	-	39%	133	0.15
CCOC(=O)c1nn(-c2cccc(Cl)c2)c2nc(Nc3ccccc3)cc(=O)n12	-	-	-	-	-	-	.	.	.	.	.
